Activity calls are given as the source filed them. No cut-off for these calls is given here.
Test system: SAOS-2
Experiment: Induction of apoptosis in human Saos2 cells at 1 uM after 24 hrs by annexin V-FITC/propidium iodide staining-based flow cytometric method
Format: functional
Settings: not given
Summary of the method: (§1)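 Apoptosis was scored by fluorescence-activated cell sorting after 24 h treatment of HCT-116 and Saos-2 cells, with DMSO controls. Cell morphology was also examined. The percentage of apoptotic cells was reported at 1 and 5 μM.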

Structure (SMILES) | Activity [%]
COc1cc(/C=C/C(=O)N2CCC=CC2=O)cc(OC)c1OC [PIPLARTINE] | 26
O=C(/C=C/c1ccccc1)N1CCC=C(Cl)C1=O | 12.7

Test system: SAOS-2
Experiment: Induction of reactive oxygen species generation in human Saos2 cells at 10 uM after 1 hr by DCFH-DA dye-based fluorescence microscopic analysis relative to control
Format: functional
Settings: not given
Summary of the method: (§2)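 ROS was imaged by fluorescence microscopy in HCT-116 and Saos-2 cells after 1 h treatment at 10 μM. DMSO-treated cells served as the control.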

Structure (SMILES) | fold change (FC)
O=C(/C=C/c1cccnc1)N1CCC=C(Cl)C1=O | 2
O=C(C#Cc1ccccc1)N1CCC=C(Cl)C1=O | 2
O=C(/C=C/c1ccccc1)N1CCC=C(Cl)C1=O | 2

Test system: HCT-116
Experiment: Cell cycle arrest in human HCT116 cells assessed as accumulation at G0/G1 phase after 24 hrs by propidium iodide staining based flow cytometric method
Format: functional
Settings: not given

Structure (SMILES) | Activity
O=C(/C=C/c1ccccc1)N1CCC=C(Cl)C1=O | Dose-dependent effect

Test system: SAOS-2
Experiment: Induction of reactive oxygen species generation in human Saos2 cells at 1 to 5 uM after 1 to 3 hrs by DCFH-DA dye-based fluorescence microscopic analysis
Format: functional, cell-based
Settings: not given
Summary of the method: (§3)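 Cellular ROS was imaged by fluorescence microscopy in HCT-116 and Saos-2 cells. Cells were treated at 1, 5 and 10 μM for 1 h and 3 h, with a DMSO control.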

Structure (SMILES) | Activity
O=C(/C=C/c1ccccc1)N1CCC=C(Cl)C1=O | Active

Test system: SAOS-2
Experiment: Cell cycle arrest in human Saos2 cells assessed as accumulation at G2/M phase at 1 to 5 uM after 24 hrs by propidium iodide staining based flow cytometric method
Format: functional
Settings: not given

Structure (SMILES) | Activity
COc1cc(/C=C/C(=O)N2CCC=CC2=O)cc(OC)c1OC [PIPLARTINE] | inactive
O=C(/C=C/c1ccccc1)N1CCC=C(Cl)C1=O | inactive

Test system: HCT-116
Experiment: Induction of apoptosis in human HCT116 cells at 1 uM after 24 hrs by annexin V-FITC/propidium iodide staining-based flow cytometric method
Format: functional
Settings: not given
Summary of the method: as §1

Structure (SMILES) | Activity [%]
O=C(/C=C/c1ccccc1)N1CCC=C(Cl)C1=O | 16

Test system: SAOS-2
Experiment: Induction of apoptosis in human Saos2 cells at 5 uM after 24 hrs by annexin V-FITC/propidium iodide staining-based flow cytometric method
Format: functional
Settings: not given
Summary of the method: as §1

Structure (SMILES) | Activity [%]
COc1cc(/C=C/C(=O)N2CCC=CC2=O)cc(OC)c1OC [PIPLARTINE] | 33
O=C(/C=C/c1ccccc1)N1CCC=C(Cl)C1=O | 21.5

Test system: HCT-116
Experiment: Induction of apoptosis in human HCT116 cells at 5 uM after 24 hrs by annexin V-FITC/propidium iodide staining-based flow cytometric method
Format: functional
Settings: not given
Summary of the method: as §1

Structure (SMILES) | Activity [%]
O=C(/C=C/c1ccccc1)N1CCC=C(Cl)C1=O | 17

Test system: A549
Experiment: Antiproliferative activity against human A549 cells after 72 hrs by MTT assay
Format: functional, cell-based
Settings: A549, 72 h
Summary of the method: (§4)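 Cell growth inhibition was read by MTT assay, and IC50 values were reported.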

Structure (SMILES) | IC50 [µM]
O=C1C(Cl)=CCCN1C(=O)c1ccncc1 | > 100
O=C(/C=C/c1cccnc1)N1CCC=C(Cl)C1=O | 2.97
COc1cc(/C=C/C(=O)N2CCC=CC2=O)cc(OC)c1OC [PIPLARTINE] | 6.84

Second part, the molecule after the results:

IC50 [µM] | Structure (SMILES)
85.1 | O=C1C(Cl)=CCCN1C(=O)C1CC1c1ccccc1 (configuration not stated)
7.93 | O=C(C#Cc1ccccc1)N1CCC=C(Cl)C1=O
4.12 | O=C(/C=C/c1ccccc1)N1CCC=C(Cl)C1=O

Test system: HCT-116
Experiment: Cell cycle arrest in human HCT116 cells accumulation at G0/G1 phase at 1 to 5 uM after 24 hrs by propidium iodide staining based flow cytometric method
Settings: not given

Structure (SMILES) | Activity
COc1cc(/C=C/C(=O)N2CCC=CC2=O)cc(OC)c1OC [PIPLARTINE] | Active

Test system: SK-HEP1
Experiment: Antiproliferative activity against human SKHEP1 cells after 72 hrs by MTT assay
Format: functional, cell-based
Settings: SK-HEP1, 72 h
Summary of the method: as §4

Structure (SMILES) | IC50 [µM]
O=C1C(Cl)=CCCN1C(=O)c1ccncc1 | > 100
O=C(/C=C/c1cccnc1)N1CCC=C(Cl)C1=O | 1.9
COc1cc(/C=C/C(=O)N2CCC=CC2=O)cc(OC)c1OC [PIPLARTINE] | 13.3

The next lines start with the values.

IC50 [µM] | Structure (SMILES)
72.9 | O=C1C(Cl)=CCCN1C(=O)C1CC1c1ccccc1 (configuration not stated)
1.19 | O=C(C#Cc1ccccc1)N1CCC=C(Cl)C1=O
0.71 | O=C(/C=C/c1ccccc1)N1CCC=C(Cl)C1=O

Test system: SAOS-2
Experiment: Induction of apoptosis in human Saos2 cells after 24 hrs by annexin V-FITC/propidium iodide staining-based flow cytometric method
Format: functional, cell-based
Settings: not given
Summary of the method: as §1

Structure (SMILES) | Activity
COc1cc(/C=C/C(=O)N2CCC=CC2=O)cc(OC)c1OC [PIPLARTINE] | Dose-dependent effect
O=C(/C=C/c1ccccc1)N1CCC=C(Cl)C1=O | Dose-dependent effect

Test system: U2OS
Experiment: Antiproliferative activity against human U2OS cells after 72 hrs by MTT assay
Format: functional, cell-based
Settings: not given
Summary of the method: as §4

Structure (SMILES) | IC50 [µM]
O=C1C(Cl)=CCCN1C(=O)c1ccncc1 | > 100
O=C(/C=C/c1cccnc1)N1CCC=C(Cl)C1=O | 1.67
COc1cc(/C=C/C(=O)N2CCC=CC2=O)cc(OC)c1OC [PIPLARTINE] | 9.49

The next lines start with the values.

IC50 [µM] | Structure (SMILES)
68.3 | O=C1C(Cl)=CCCN1C(=O)C1CC1c1ccccc1 (configuration not stated)
1.12 | O=C(C#Cc1ccccc1)N1CCC=C(Cl)C1=O
1.17 | O=C(/C=C/c1ccccc1)N1CCC=C(Cl)C1=O

Test system: HCT-116
Experiment: Cell cycle arrest in human HCT116 cells assessed as accumulation at S phase 1 to 5 uM after 24 hrs by propidium iodide staining based flow cytometric method
Format: functional
Settings: not given

Structure (SMILES) | Activity
COc1cc(/C=C/C(=O)N2CCC=CC2=O)cc(OC)c1OC [PIPLARTINE] | Active
O=C(/C=C/c1ccccc1)N1CCC=C(Cl)C1=O | Active

Test system: HCT-116
Experiment: Induction of reactive oxygen species generation in human HCT116 cells at 1 to 5 uM after 1 to 3 hrs by DCFH-DA dye-based fluorescence microscopic analysis
Format: functional, cell-based
Settings: not given
Summary of the method: as §3

Structure (SMILES) | Activity
O=C(/C=C/c1ccccc1)N1CCC=C(Cl)C1=O | Active

Test system: HCT-116
Experiment: Induction of reactive oxygen species generation in human HCT116 cells at 10 uM after 1 hr by DCFH-DA dye-based fluorescence microscopic analysis
Format: functional, cell-based
Settings: not given
Summary of the method: as §2

Structure (SMILES) | Activity
O=C(/C=C/c1cccnc1)N1CCC=C(Cl)C1=O | Active
COc1cc(/C=C/C(=O)N2CCC=CC2=O)cc(OC)c1OC [PIPLARTINE] | Active
O=C(C#Cc1ccccc1)N1CCC=C(Cl)C1=O | inactive
O=C(/C=C/c1ccccc1)N1CCC=C(Cl)C1=O | Active

Test system: MDA-MB-231
Experiment: Antiproliferative activity against human MDA-MB-231 cells after 72 hrs by MTT assay
Format: functional, cell-based
Settings: MDA-MB-231, 72 h
Summary of the method: as §4

Structure (SMILES) | IC50 [µM]
O=C1C(Cl)=CCCN1C(=O)c1ccncc1 | > 100
O=C(/C=C/c1cccnc1)N1CCC=C(Cl)C1=O | 2.97
COc1cc(/C=C/C(=O)N2CCC=CC2=O)cc(OC)c1OC [PIPLARTINE] | 10.6

Further lines, results first:

IC50 [µM] | Structure (SMILES)
65.1 | O=C1C(Cl)=CCCN1C(=O)C1CC1c1ccccc1 (configuration not stated)
1.73 | O=C(C#Cc1ccccc1)N1CCC=C(Cl)C1=O
1.67 | O=C(/C=C/c1ccccc1)N1CCC=C(Cl)C1=O

Test system: HCT-116
Experiment: Induction of reactive oxygen species generation in human HCT116 cells at 1 to 10 uM by DCFH-DA dye-based fluorescence microscopic analysis
Format: functional, cell-based
Settings: TDE = time-dependent effect
Summary of the method: as §3

Structure (SMILES) | Activity
O=C(/C=C/c1ccccc1)N1CCC=C(Cl)C1=O | Tde

Test system: SAOS-2
Experiment: Cell cycle arrest in human Saos2 cells assessed as accumulation at S phase at 1 to 5 uM after 24 hrs by propidium iodide staining based flow cytometric method
Format: functional
Settings: not given

Structure (SMILES) | Activity
COc1cc(/C=C/C(=O)N2CCC=CC2=O)cc(OC)c1OC [PIPLARTINE] | inactive
O=C(/C=C/c1ccccc1)N1CCC=C(Cl)C1=O | inactive

Test system: SAOS-2
Experiment: Antiproliferative activity against human Saos2 cells after 72 hrs by MTT assay
Format: functional, cell-based
Settings: SAOS-2, 72 h
Summary of the method: as §4

Structure (SMILES) | IC50 [µM]
O=C1C(Cl)=CCCN1C(=O)C1CC1c1ccccc1 (configuration not stated) | 23.5
O=C1C(Cl)=CCCN1C(=O)c1ccncc1 | 89.9
O=C(/C=C/c1cccnc1)N1CCC=C(Cl)C1=O | 0.53
COc1cc(/C=C/C(=O)N2CCC=CC2=O)cc(OC)c1OC [PIPLARTINE] | 7.31
O=C(C#Cc1ccccc1)N1CCC=C(Cl)C1=O | 0.42
O=C(/C=C/c1ccccc1)N1CCC=C(Cl)C1=O | 0.011

Test system: HCT-116
Experiment: Cell cycle arrest in human HCT116 cells assessed as accumulation at G0/G1 phase at 1 to 5 uM after 24 hrs by propidium iodide staining based flow cytometric method
Format: functional
Settings: not given

Structure (SMILES) | Activity
COc1cc(/C=C/C(=O)N2CCC=CC2=O)cc(OC)c1OC [PIPLARTINE] | Active

Test system: HCT-116
Experiment: Induction of apoptosis in human HCT116 cells after 24 hrs by annexin V-FITC/propidium iodide staining-based flow cytometric method
Format: functional, cell-based
Settings: not given
Summary of the method: as §1

Structure (SMILES) | Activity
COc1cc(/C=C/C(=O)N2CCC=CC2=O)cc(OC)c1OC [PIPLARTINE] | Dose-dependent effect
O=C(/C=C/c1ccccc1)N1CCC=C(Cl)C1=O | Dose-dependent effect

Test system: SAOS-2
Experiment: Induction of reactive oxygen species generation in human Saos2 cells at 1 to 10 uM DCFH-DA dye-based fluorescence microscopic analysis
Format: functional, cell-based
Settings: TDE = time-dependent effect
Summary of the method: as §3

Structure (SMILES) | Activity
O=C(/C=C/c1ccccc1)N1CCC=C(Cl)C1=O | Tde

Test system: WI-38
Experiment: Cytotoxicity against human W138 cells after 72 hrs by MTT assay
Format: cell-based
Settings: WI-38, 72 h
Summary of the method: as §4

Structure (SMILES) | IC50 [µM]
O=C1C(Cl)=CCCN1C(=O)C1CC1c1ccccc1 (configuration not stated) | > 100
O=C1C(Cl)=CCCN1C(=O)c1ccncc1 | > 100
O=C(/C=C/c1cccnc1)N1CCC=C(Cl)C1=O | 47
COc1cc(/C=C/C(=O)N2CCC=CC2=O)cc(OC)c1OC [PIPLARTINE] | > 100
O=C(C#Cc1ccccc1)N1CCC=C(Cl)C1=O | > 100
O=C(/C=C/c1ccccc1)N1CCC=C(Cl)C1=O | 84.6

Test system: HCT-116
Experiment: Antiproliferative activity against human HCT116 cells after 72 hrs by MTT assay
Format: functional, cell-based
Settings: HCT-116, 72 h
Summary of the method: as §4

Structure (SMILES) | IC50 [µM]
O=C1C(Cl)=CCCN1C(=O)c1ccncc1 | > 100
O=C(/C=C/c1cccnc1)N1CCC=C(Cl)C1=O | 2.36
COc1cc(/C=C/C(=O)N2CCC=CC2=O)cc(OC)c1OC [PIPLARTINE] | 7.34

Now from value to molecule:

IC50 [µM] | Structure (SMILES)
64.5 | O=C1C(Cl)=CCCN1C(=O)C1CC1c1ccccc1 (configuration not stated)
0.92 | O=C(C#Cc1ccccc1)N1CCC=C(Cl)C1=O
1.67 | O=C(/C=C/c1ccccc1)N1CCC=C(Cl)C1=O

From ChEMBL document CHEMBL4028833, “Novel non-trimethoxylphenyl piperlongumine derivatives selectively kill cancer cells” (Bioorg Med Chem Lett, 2017)
